{"source": "ChEMBL document CHEMBL4014261", "about": "“Design, Synthesis, and Antimicrobial Evaluation of a Novel Bone-Targeting Bisphosphonate-Ciprofloxacin Conjugate for the Treatment of Osteomyelitis Biofilms” (J Med Chem, 2017)", "key": {"[1]": {"system": "Staphylococcus aureus", "assay": "Antibacterial activity against methicillin-resistant Staphylococcus aureus MR4-CIPS planktonic cells after 24 hrs by microdilution assay", "assay_type": "functional", "summary_of_the_method": "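Broth microdilution: 100 µL of 1 × 10^5 CFU/mL inoculum with graded compound concentrations, read at 580 nm before and after 24 h at 37 °C with shaking to prevent biofilm formation. Relative cell number is taken against medium + microbes controls, with 1% DMSO in the ciprofloxacin control. Growth is confirmed by 48 h subculture in fresh medium and by plating. MIC is expressed as parent-antibiotic equivalents.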"}, "[2]": {"system": "Staphylococcus aureus", "assay": "Antibiofilm activity against Staphylococcus aureus ATCC 6538 assessed as reduction in bacterial adherence to HA at 15.6 to 250 ug/ml pretreated with HA for 24 hrs followed by organism inoculation measured after 24 hrs", "assay_type": "functional", "summary_of_the_method": "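HA spherules (final 10 mg/mL) in TSB were preincubated 24 h at 37 °C with shaking with compound (final 0.12–250 mg/L), then pelleted and the supernatant discarded. They were inoculated with 1 mL S. aureus at 10^5 CFU/mL. A580 was read at 0 and 24 h (37 °C, shaking) against controls without spherules and spherules without compound; spherules were also plated for CFU.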"}, "[3]": {"system": "Pseudomonas aeruginosa", "assay": "Bactericidal activity against Pseudomonas aeruginosa ATCC 15442 biofilm using hydroxyapatite as substrate assessed as reduction in colony forming units at 50 ug/ml at pH 4.8 to 7.4 after 24 hrs", "assay_type": "functional"}, "[4]": {"system": "Staphylococcus aureus", "assay": "Antibacterial activity against methicillin-sensitive Staphylococcus aureus ATCC 6538 planktonic cells at pH 7.4 after 24 hrs by microdilution method", "assay_type": "functional", "conditions": "ATCC 6538, 24 h", "summary_of_the_method": "(§1)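 Planktonic ATCC 6538 was tested by microdilution in medium adjusted to pH 5 or pH 7.4 with KOH or HCl, with pH checked by universal indicator. MIC50 was determined at each pH.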"}, "[5]": {"system": "Staphylococcus aureus", "assay": "Antibiofilm activity against Staphylococcus aureus ATCC 6538 assessed as CFU counts at 100 ug/mL pretreated with HA for 24 hrs followed by organism inoculation measured after 24 hrs (reference value: 4.5 x 10^10CFU)", "assay_type": "functional", "summary_of_the_method": "(§2)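 HA discs were soaked 24 h at 37 °C in 2 mL compound solution, with DMSO or phosphate-buffer controls, then rinsed 3× with sterile water. Discs were inoculated with 2 mL of 0.5 McFarland S. aureus ATCC 6538 for biofilm formation. Biofilm CFU were counted after 24 h growth.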"}, "[6]": {"system": "Aggregatibacter actinomycetemcomitans", "assay": "Antibiofilm activity against Aggregatibacter actinomycetemcomitans infected in jawbone peri-implant osteomyelitis Sprague-Dawley rat model assessed as reduction in bacterial count in bone at 10 mg/kg, ip single dose measured after 1 week post pharmacotherapy", "assay_type": "functional", "parameters": "scale not given: the % may be the effect or the level left", "summary_of_the_method": "(§3)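 Rats carried two titanium implants each, preinoculated with A. actinomycetemcomitans D7S-1 biofilm (10^9 CFU), placed bilaterally in palatal bone. One week after surgery, randomized groups received i.p. doses in sterile saline; the negative control was endotoxin-free saline. One week after treatment, 1 cm² peri-implant tissue and bone were homogenized in 0.5% saponin, serially diluted 10-fold and spread-plated on modified TSB (37 °C, 5% CO2, 48 h). Read-out was CFU/g and mean log10 reduction; analysts were blinded.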"}, "[7]": {"system": "Staphylococcus aureus", "assay": "Antibacterial activity against methicillin-sensitive Staphylococcus aureus ATCC 6538 planktonic cells after 24 hrs by microdilution assay", "assay_type": "functional", "conditions": "ATCC 6538, 24 h", "summary_of_the_method": "(§4)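 Planktonic cells at 1 × 10^5 CFU/mL were exposed to compound, and A580 was read at 0 h and after 24 h at 37 °C with shaking. Controls were medium plus microbes, with 1% (v/v) DMSO where the solvent was used. Relative cell number was calculated against the control. Results were confirmed by subculture in fresh medium (48 h, 37 °C) and plating. Conjugate concentrations were expressed as parent-antibiotic equivalents.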"}, "[8]": {"system": "Rattus norvegicus", "assay": "Toxicity in jawbone peri-implant osteomyelitis Sprague-Dawley rat model infected with Aggregatibacter actinomycetemcomitans assessed as signs of gross tolerability issue at 0.1 to 10 mg/kg, ip single dose measured after 1 week post pharmacotherapy", "assay_type": "organism-based", "conditions": "in vivo, 168 h", "summary_of_the_method": "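Rats carried two *Aa* (D7S-1) biofilm-coated miniature titanium implants (10^9 CFU) in the palatal bone, one on each side. Dosing began one week after surgery: a single intraperitoneal injection under anesthesia, in sterile physiological saline, with 2 rats per group. Injection-site reactions and gross tolerability were observed during therapy. Animals were euthanized one week after pharmacotherapy.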"}, "[9]": {"system": "Staphylococcus aureus", "assay": "Antibacterial activity against methicillin-sensitive Staphylococcus aureus isolate 2 planktonic cells after 24 hrs by microdilution assay", "assay_type": "functional", "conditions": "isolate 2, 24 h", "summary_of_the_method": "as §4"}, "[10]": {"system": "Staphylococcus aureus", "assay": "Antibiofilm activity against Staphylococcus aureus ATCC 6538 assessed as CFU counts at 10 ug/mL pretreated with HA for 24 hrs followed by organism inoculation measured after 24 hrs (reference value: 4.5 x 10^10CFU)", "assay_type": "functional", "summary_of_the_method": "as §2"}, "[11]": {"system": "Aggregatibacter actinomycetemcomitans", "assay": "Antibiofilm activity against Aggregatibacter actinomycetemcomitans infected in jawbone peri-implant osteomyelitis Sprague-Dawley rat model assessed as mean CFU count/gram at 10 mg/kg, ip single dose measured after 1 week post pharmacotherapy", "assay_type": "functional, organism-based", "summary_of_the_method": "as §3"}, "[12]": {"system": "Staphylococcus aureus", "assay": "Ratio of MIC50 for methicillin-sensitive Staphylococcus aureus ATCC 6538 planktonic cells at pH 5 to MIC50 for methicillin-sensitive Staphylococcus aureus ATCC 6538 planktonic cells at pH 7.4", "assay_type": "functional", "summary_of_the_method": "as §1"}, "[13]": {"system": "Staphylococcus aureus", "assay": "Bactericidal activity against methicillin-resistant Staphylococcus aureus MR4-CIPS planktonic cells assessed as reduction in bacterial growth at 7.8 ug/ml after 2 hrs by time kill assay", "assay_type": "functional", "summary_of_the_method": "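Time-kill per CLSI on planktonic cultures, set up as the microdilution assay: 1 × 10^5 CFU/mL, 37 °C with shaking. A580 is read at 0, 1, 2, 4, 8, 16 and 24 h, and growth is expressed relative to untreated medium + microbes control. Concentrations are parent-antibiotic equivalents.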"}, "[14]": {"system": "Staphylococcus aureus", "assay": "Bactericidal activity against Staphylococcus aureus ATCC 6538 biofilm using polystyrene as substrate assessed as reduction in colony forming units after 24 hrs", "assay_type": "functional", "summary_of_the_method": "(§5)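 Biofilms were started from a 1 McFarland suspension, allowed to adhere 4 h at 37 °C on HA discs or polystyrene well bottoms, then rinsed. They were exposed 24 h at 37 °C to TSB containing 0.24–125 mg/L compound. Cells were detached in 0.5% saponin by 1 min vortexing, serially diluted and plated on Columbia (S. aureus) or MacConkey (P. aeruginosa) agar, 37 °C, 24 h. Read-out was mean CFU/mm² ± SEM; HA area was measured by X-ray tomography.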"}, "[15]": {"system": "Staphylococcus aureus", "assay": "Antibiofilm activity against Staphylococcus aureus ATCC 6538 assessed as CFU counts at 400 ug/mL pretreated with HA for 24 hrs followed by organism inoculation measured after 24 hrs (reference value: 4.5 x 10^10CFU)", "assay_type": "functional"}, "[16]": {"system": "Staphylococcus aureus", "assay": "Antibiofilm activity against Staphylococcus aureus ATCC 6538 assessed as CFU counts at 5 ug/mL pretreated with HA for 24 hrs followed by organism inoculation measured after 24 hrs (reference value: 4.5 x 10^10CFU)", "assay_type": "functional", "summary_of_the_method": "as §2"}, "[17]": {"system": "Staphylococcus aureus", "assay": "Bactericidal activity against Staphylococcus aureus ATCC 6538 biofilm using hydroxyapatite as substrate assessed as reduction in colony forming units after 24 hrs", "assay_type": "functional", "summary_of_the_method": "as §5"}, "[18]": {"system": "Staphylococcus aureus", "assay": "Bactericidal activity against methicillin-susceptible Staphylococcus aureus ATCC 6538 planktonic cells assessed as reduction in bacterial growth at 15.6 ug/ml after 2 hrs by time kill assay"}}, "note": "Activity calls are given as the source filed them. The calls are words filed in the database; no cut-off is given here."}
{"molecule": "O=C(O)c1cn(C2CC2)c2cc(N3CCN(C(=O)Oc4ccc(CC(P(=O)(O)O)P(=O)(O)O)cc4)CC3)c(F)cc2c1=O", "values": [{"measurement": "MIC", "setting": "[1]", "result": 15.6, "unit": "µg/mL"}, {"measurement": "Activity", "setting": "[2]", "result": "Active"}, {"measurement": "Activity", "setting": "[3]", "result": "Active"}, {"measurement": "MIC50", "setting": "[4]", "result": 15.6, "unit": "µg/mL"}, {"measurement": "MIC90", "setting": "[4]", "result": 31.2, "unit": "µg/mL"}, {"measurement": "Activity", "setting": "[5]", "result": "Active"}, {"measurement": "Activity", "setting": "[6]", "result": 99, "unit": "%"}, {"measurement": "MIC", "setting": "[7]", "result": 31.2, "unit": "µg/mL"}, {"measurement": "Activity", "setting": "[8]", "result": "Non-Toxic"}, {"measurement": "MIC", "setting": "[9]", "result": 0.49, "unit": "µg/mL"}, {"measurement": "Activity", "setting": "[10]", "result": "Active"}, {"measurement": "Activity", "setting": "[11]", "result": "Active"}, {"measurement": "Ratio", "setting": "[12]", "result": 0.5}, {"measurement": "Activity", "setting": "[13]", "result": "Active"}, {"measurement": "MBIC50", "setting": "[14]", "result": "15.6 to 31.2", "unit": "µg/mL"}, {"measurement": "Activity", "setting": "[15]", "result": "Active"}, {"measurement": "Activity", "setting": "[16]", "result": 3.3, "unit": "×10⁹ CFU"}, {"measurement": "MBIC50", "setting": "[17]", "result": 16, "unit": "µg/mL"}, {"measurement": "MBIC90", "setting": "[17]", "result": 100, "unit": "µg/mL"}, {"measurement": "Activity", "setting": "[18]", "result": "Active"}]}
